Values joined by “and” are separate entries in the source; they are usually repeats but may differ in a detail not shown here. Equal entries are not always repeated.
What was measured:
[1] = molecular target: 5-hydroxytryptamine receptor 7 (Rattus norvegicus) (UniProt P32305); test: Effect on basal adenylate cyclase activity relative to potency of methiothepin using rat 5-HT7 receptor expressed in HEK cells; assay type: cell-based; details: HEK293
[2] = pKa; assay type: physicochemical
[3] = molecular target: 5-hydroxytryptamine receptor 7 (Rattus norvegicus, UniProt P32305); test: Binding affinity towards rat 5-HT7 receptor expressed in HEK cells; assay type: cell-based, HEK293
5-hydroxytryptamine receptor 7, sequence (P32305 whole entry): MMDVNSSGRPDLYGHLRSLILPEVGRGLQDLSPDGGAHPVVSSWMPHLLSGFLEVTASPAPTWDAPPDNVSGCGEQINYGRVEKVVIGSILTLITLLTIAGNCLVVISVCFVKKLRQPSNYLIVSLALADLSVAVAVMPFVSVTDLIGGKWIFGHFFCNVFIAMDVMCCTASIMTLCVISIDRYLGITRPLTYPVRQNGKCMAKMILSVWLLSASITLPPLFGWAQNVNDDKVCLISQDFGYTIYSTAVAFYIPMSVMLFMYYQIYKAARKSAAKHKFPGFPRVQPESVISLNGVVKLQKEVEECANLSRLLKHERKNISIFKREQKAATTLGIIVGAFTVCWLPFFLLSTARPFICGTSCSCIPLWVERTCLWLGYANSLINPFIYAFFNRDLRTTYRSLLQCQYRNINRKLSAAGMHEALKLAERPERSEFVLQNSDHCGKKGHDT
In short: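 Membranes of HEK cells expressing rat 5-HT7, resuspended in 50 mM Tris HCl pH 7.4 with 0.5 mM EDTA, 10 mM MgSO4, 2 mM CaCl2, 10 µM pargyline, 0.1% ascorbic acid; 20 µg protein with 0.3 nM [3H]5-CT, 2 h at room temperature; nonspecific binding with 10 µM 5-HT; filtration, scintillation counting; IC50 by log regression, Ki via Cheng-Prusoff.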

[4] = Partition coefficient (logP); assay type: physicochemical; details: octanol/water

5-hydroxytryptamine receptor 7 (Rattus norvegicus), sequence (P32305 whole entry): as above

cAMP [1] [%]	pKa [2]	Ki [3]	logP ([4]; read-out: logP)	logP [4]	SMILES
-61	7	520 nM	3		COc1ccc2c(c1)CCN(CCCNS(=O)(=O)c1ccc(C)cc1)C2
	8.6	1180 nM and 1100 nM	1.6	1.6	COc1ccc2c(c1)N(CCN(C)C)CCO2
-20	7.5	52 nM	2.6		COc1ccccc1N1CCN(CCCNS(=O)(=O)c2ccc(C)cc2)CC1
-36	7	75 nM	2.3		COc1ccc2c(c1)CCN(CCCNS(=O)(=O)c1ccccc1)C2
-93	7.4	54 nM	3.1		CCN(CCCN1CCc2cc(OC)ccc2C1)S(=O)(=O)c1ccccc1
-95	7.4	11 nM	3.8		CCN(CCCN1CCc2cc(OC)ccc2C1)S(=O)(=O)c1ccc(C)cc1
-35	7.5	100 nM	2.1		COc1ccc(S(=O)(=O)NCCCN2CCN(c3ccccc3OC)CC2)cc1
-91	7.4	19 nM	4.3		CCN(CCCN1CCc2cc(OC)ccc2C1)S(=O)(=O)c1cccc2ccccc12
-66	7.4	75 nM	2.2		COc1ccccc1N1CCN(CCNS(=O)(=O)c2ccc(C)cc2)CC1
-93		19 nM			CCN(CCCN1CCN(c2ccccc2OC)CC1)S(=O)(=O)c1ccc(C)cc1
	10.4	10 nM	4.2		CC1CCN(CC[C@H]2CCCN2S(=O)(=O)c2cccc3ccccc23)CC1
	10.4	3 nM	3.7		Cc1cccc(S(=O)(=O)N2CCC[C@@H]2CCN2CCC(C)CC2)c1 [SB-258741]
-84	7	1200 nM	2.5		COc1ccc(S(=O)(=O)NCCCN2CCc3cc(OC)ccc3C2)cc1
-100	8.1		3.4		CSc1ccc2c(c1)[C@@H](N1CCN(C)CC1)Cc1ccccc1S2
	10.4	1 nM	2.7		CC1CCN(CC[C@H]2CCCN2S(=O)(=O)c2cccc(O)c2)CC1
-104	7	360 nM	3.6		COc1ccc2c(c1)CCN(CCCNS(=O)(=O)c1cccc3ccccc13)C2
-94	7.4	29 nM	3.3		CCN(CCCN1CCc2cc(OC)ccc2C1)S(=O)(=O)c1ccc(OC)cc1

SMILES	cAMP [1] [%]	pKa [2]	Ki [3]	logP ([4]; read-out: logP)	logP [4]
COc1ccc2c(c1)c(CCN(C)C)cn2C	-7	9.2	1180 nM	2.7	
COc1ccc2[nH]cc(C3=CCN(Cc4ccccc4)CC3)c2c1	-65	7.7	1100 nM	4.3	
